Laboratory results as given in ChEMBL document CHEMBL3779764, “Identification and Structure-Activity Relationships of Diarylhydrazides as Novel Potent and Selective Human Enterovirus Inhibitors” (J Med Chem, 2016).
The source made the active and inactive calls. The calls are words filed in the database; no cut-off is given here.

Legend:
Coxsackievirus B6 = experiment: Antiviral activity against Human coxsackievirus B6 infected in african green monkey Vero cells after 24 to 36 hrs by MTS-based CPE reduction assay; format: functional, organism-based; details: Enterovirus B
Procedure, shortened: (§1)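 Vero cells infected with the coxsackievirus B serotype in the presence of serial compound dilutions. CPE reduction read by MTS/PMS absorbance at 498 nm after 24-36 h at 37 °C. EC50 is the concentration giving 50% CPE inhibition. Mean ± standard deviation of at least three independent experiments.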

Coxsackievirus B3 = experiment: Antiviral activity against Human coxsackievirus B3 infected in african green monkey Vero cells after 24 to 36 hrs by MTS-based CPE reduction assay; format: functional, organism-based; details: Enterovirus B; procedure, shortened: as §1
[1] = Selectivity index, ratio of CC50 for african green monkey Vero cells to EC50 for Enterovirus 71; format: toxicity, cell-based; details: read-out: Ratio CC50/EC50
Procedure, shortened: (§2)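 Selectivity index is CC50/EC50, both taken from MTS-based CPE reduction assays in the same cell line (Vero or RD).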

Coxsackievirus B2 = experiment: Antiviral activity against Human coxsackievirus B2 infected in african green monkey Vero cells after 24 to 36 hrs by MTS-based CPE reduction assay; format: functional, organism-based; details: Enterovirus B; procedure, shortened: as §1
[2] = Cytotoxicity against african green monkey Vero cells assessed as reduction in cell viability after 24 to 36 hrs by MTS-based CPE reduction assay; details: chlorocebus sabaeus
Procedure, shortened: (§3)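 Noninfected Vero or RD cells exposed to serial compound dilutions under the CPE-assay conditions (37 °C, 24-36 h). Viability measured by MTS/PMS absorbance at 498 nm. CC50 is the concentration causing 50% death of noninfected cells.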

Enterovirus A71 [3] = experiment: Antiviral activity against Human enterovirus 71 infected in monkey African green Vero cells by MTS-based CPE reduction assay; format: functional, organism-based; details: Enterovirus A, Vero; read-out: EC50
Procedure, shortened: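 Vero cells (5 × 10^5) seeded, then given serial compound dilutions plus 100 TCID50 EV71. Incubated at 37 °C for 24-36 h until complete CPE in the virus-infected, compound-free control. Viability read by MTS/PMS at 498 nm. EC50 is the concentration inhibiting virus-induced CPE by 50%. At least three repeats.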

Enterovirus A71 [4] = experiment: Antiviral activity against Enterovirus 71 infected in human RD cells after 24 to 36 hrs by MTS-based CPE reduction assay; format: functional, organism-based; details: Enterovirus A, RD; read-out: EC50
Procedure, shortened: (§4)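 RD cells given serial compound dilutions with EV71. Incubated at 37 °C for 24-36 h until full CPE in the virus control. Viability read by MTS/PMS at 498 nm. EC50 is the concentration giving 50% inhibition of virus-induced CPE. At least three independent experiments.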

RD [5] = experiment: Cytotoxicity against human RD cells assessed as reduction in cell viability after 24 to 36 hrs by MTS-based CPE reduction assay; format: functional; procedure, shortened: as §3
[6] = Selectivity index, ratio of CC50 for human RD cells to EC50 for Enterovirus 71; format: toxicity, cell-based; details: read-out: Ratio CC50/EC50; procedure, shortened: as §2
Coxsackievirus B1 = experiment: Antiviral activity against Human coxsackievirus B1 infected in african green monkey Vero cells after 24 to 36 hrs by MTS-based CPE reduction assay; format: functional, organism-based; details: Enterovirus B; procedure, shortened: as §1
Coxsackievirus B4 = experiment: Antiviral activity against Human coxsackievirus B4 infected in african green monkey Vero cells by after 24 to 36 hrs MTS-based CPE reduction assay; format: functional, organism-based; details: Enterovirus B; procedure, shortened: as §1
Coxsackievirus B5 = experiment: Antiviral activity against Human coxsackievirus B5 infected in african green monkey Vero cells after 24 to 36 hrs by MTS-based CPE reduction assay; format: functional, organism-based; details: Enterovirus B; procedure, shortened: as §1
Enterovirus A71 [7] = experiment: Antiviral activity against Human enterovirus 71 infected in human RD cells after 24 to 36 hrs; format: functional, organism-based; details: Enterovirus A; procedure, shortened: as §4
RD [8] = experiment: Inhibition of human enterovirus 71 capsid assessed as reduction in viral replication at early stages infected in human RD cells at 20 ug/ml; format: cell-based; details: Enterovirus A71
Procedure, shortened: (§5)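 Time-of-addition test in RD cells infected with EV71 at MOI 0.01. Compound was added at set times relative to infection (0.05 or 20 µg/mL).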

Enterovirus A71 [9] = experiment: Induction of stabilization of Human enterovirus 71 capsid protein assessed as increase in temperature for achieving equal staining of viral genome at 50 ug/ml by SYBR green fluorescent assay
Procedure, shortened: (§6)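 SYBR green I and II added at 3× with RNase inhibitor at 1 U/µL. Mixture heated 37–70 °C in 1 °C steps, 2 min each, then cooled to 36 °C for 2 min while fluorescence was read.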

Enterovirus A71 [10] = experiment: Antiviral activity against Human enterovirus 71 infected in human RD cells assessed as reduction in virus titer measured during single replication cycle by virus titer assay; format: functional, organism-based
Procedure, shortened: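 RD cells (5 × 10^4 per well) cultured at 37 °C, 5% CO2. Next day, treated with compound at 0.00042-33.3 µg/mL in 10% FBS, 0.5% DMSO. After 2 h, infected with EV71 at MOI 1. Supernatants serially diluted 10^-1 to 10^-8 onto fresh cells. CPE scored at 72 hpi; TCID50 calculated by Reed-Muench.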

RD [11] = experiment: Cytotoxicity against human RD cells infected with human enterovirus 71 measured during a single replication cycle; format: cell-based
Enterovirus A71 [12] = experiment: Induction of stabilization of Human enterovirus 71 capsid protein assessed as increase in temperature for achieving equal staining of viral genome at 5 ug/ml by SYBR green fluorescent assay; procedure, shortened: as §6
RD [13] = experiment: Inhibition of human enterovirus 71 capsid assessed as reduction in viral replication at early stages infected in human RD cells at 0.05 ug/ml; format: cell-based; details: Enterovirus A71; procedure, shortened: as §5

CC(C)S(=O)(=O)n1c(N)nc2ccc(/C(=N/O)c3ccccc3)cc21 [ENVIROXIME]
EC50 (Coxsackievirus B6): 100 nM
EC50 (Coxsackievirus B3): 2480 nM
selectivity ratio [1]: > 1490
EC50 (Coxsackievirus B2): 150 nM
CC50 [2]: > 223000 nM
EC50 (Enterovirus A71 [3]): 150 nM
EC50 (Enterovirus A71 [4]): 240 nM
CC50 (RD [5]): > 223000 nM
selectivity ratio [6]: > 950
EC50 (Coxsackievirus B1): 750 nM
EC50 (Coxsackievirus B4): > 186000 nM
EC50 (Coxsackievirus B5): 120 nM

Cc1cccc(C)c1NNC(=O)c1ccc(C(C)(C)C)cc1
EC50 (Coxsackievirus B6): 560 nM
EC50 (Coxsackievirus B3): 90 nM
selectivity ratio [1]: 978
EC50 (Coxsackievirus B2): 1.6 nM
CC50 [2]: 166000 nM
EC50 (Enterovirus A71 [3]): 170 nM
EC50 (Enterovirus A71 [4]): 420 nM
CC50 (RD [5]): 188000 nM
selectivity ratio [6]: 454
EC50 (Coxsackievirus B1): 1.6 nM
EC50 (Coxsackievirus B4): 5620 nM
EC50 (Coxsackievirus B5): 3190 nM

CN(C)c1ccc(C(=O)NNc2c(Br)cccc2Br)cc1
EC50 (Coxsackievirus B6): 20 nM
EC50 (Coxsackievirus B3): 30 nM
selectivity ratio [1]: > 6460
EC50 (Coxsackievirus B2): 0.5 nM
CC50 [2]: > 194000 nM
EC50 (Enterovirus A71 [3]): 30 nM
EC50 (Enterovirus A71 [4]): 70 nM
CC50 (RD [5]): > 194000 nM
selectivity ratio [6]: > 2930
EC50 (Coxsackievirus B1): 5 nM
EC50 (Coxsackievirus B4): 340 nM
EC50 (Coxsackievirus B5): 60 nM

O=C(c1cccs1)N(Cc1ccc(Br)cc1)c1ccc(F)cc1
EC50 (Enterovirus A71 [7]): 1420 nM

CC(C)(C)c1ccc(C(=O)NNc2c(Br)cccc2Br)cc1
EC50 (Coxsackievirus B6): 920 nM
EC50 (Coxsackievirus B3): 870 nM
selectivity ratio [1]: > 2350
EC50 (Coxsackievirus B2): 1570 nM
CC50 [2]: > 188000 nM
EC50 (Enterovirus A71 [3]): 80 nM
EC50 (Enterovirus A71 [4]): 290 nM
CC50 (RD [5]): > 188000 nM
selectivity ratio [6]: > 641
EC50 (Coxsackievirus B1): 2610 nM
EC50 (Coxsackievirus B4): 6520 nM
EC50 (Coxsackievirus B5): 980 nM

Cc1cc(CCCCCCCOc2ccc(C3=NCCO3)cc2)on1 [DISOXARIL]
inhibition (RD [8]): Active
selectivity ratio [1]: 7.6
CC50 [2]: 148000 nM
EC50 (Enterovirus A71 [3]): 19500 nM
EC50 (Enterovirus A71 [4]): 15300 nM
Activity (Enterovirus A71 [9]): Active
CC50 (RD [5]): 167000 nM
selectivity ratio [6]: 10.9

CN(C)c1ccc(C(=O)NNc2c(Cl)cccc2Cl)cc1
EC50 (Coxsackievirus B6): 940 nM
EC50 (Coxsackievirus B3): 950 nM
selectivity ratio [1]: > 12300
Activity (Enterovirus A71 [10]): Active
EC50 (Coxsackievirus B2): 0.9 nM
CC50 [2]: > 247000 nM
EC50 (Enterovirus A71 [3]): 20 nM
EC50 (Enterovirus A71 [4]): 30 nM
Activity (RD [11]): Non-toxic
Activity (Enterovirus A71 [12]): Active
CC50 (RD [5]): > 247000 nM
selectivity ratio [6]: > 8230
EC50 (Coxsackievirus B1): 1.3 nM
inhibition (RD [13]): Active
EC50 (Coxsackievirus B4): 2570 nM
EC50 (Coxsackievirus B5): 2270 nM
